Measured values taken from article PMC7810150 (Journal of medicinal chemistry, 2020).
Where two headings read alike, the source gives them in different places. Marks after values point to notes of the source that are not given here.

Legend:
[1] = estimated from literature data, cited from earlier work
TC32 Ewing sarcoma cells [2] = experiment: 72 h growth inhibition; assay type: cell-based
EWS-FLI1 mRNA = experiment: Target gene mRNA expression by qRT-PCR in TC32 cells; assay type: cell-based; conditions: 6 h incubation
Procedure, shortened: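 TC32 cells, 300,000/well, were DPBS-washed at ~75% confluence (48–72 h). They were exposed 6 h to test compound at 0, 30, 100, 300 nM or mithramycin at 0, 10, 30, 100 nM. After trypsin collection, RNA was isolated and reverse-transcribed. mRNA was quantified by qRT-PCR relative to GAPDH (ΔΔCt). SEM is from at least two biological replicates.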

[3] = test system: Sp1, VEGFA and BCL-2 mRNA; experiment: Target gene mRNA expression by qRT-PCR in PC3 cells; assay type: cell-based; conditions: 6 h treatment
Procedure, shortened: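 PC3 cells, 300,000/well, were washed with DPBS at ~75% confluence (48–72 h). They were treated 6 h with test compound at 0, 100, 300, 1000 nM or mithramycin at 0, 30, 100, 300 nM. Cells were harvested by trypsin; RNA was isolated and cDNA made. qRT-PCR expression was calculated relative to GAPDH (ΔΔCt). Error bars are SEM of at least two biological replicates.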

TC32 tumors = experiment: TC32 cell line xenograft efficacy in nu/nu mice; assay type: in vivo; conditions: for effect on survival (and tumor volume) / median survival: q3dx8 IV, MTMox32E […] mg/kg, MTM 1 mg/kg; for median survival: vehicle 22 days
Procedure, shortened: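 TC32 cells in 1:1 RPMI (no FBS)/Matrigel, 1.0 × 10^6 cells per 100 μL, injected subcutaneously into the flank of female athymic nu/nu mice. Mice with tumors of at least 50 mm3 (14–28 days post implantation) were randomized. Dosing was IV bolus in 5% Kolliphor EL/2% DMSO/93% saline. Tumor volume was measured every 3 days, with euthanasia at 20 mm tumor length. Tumor volume was compared at day 16 by one-way ANOVA; survival by log-rank (Holm-Sidak).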

EWS-FLI1 and Sp1 mRNA = experiment: TC32 xenograft tumor tissue mRNA analysis; assay type: in vivo, mice; conditions: tumors collected 6 h after the sixth dose, n = 3/group
Procedure, shortened: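 Three mice per group were taken from the q3dx8 IV xenograft study. Tumors were resected 6 h after the 6th dose, rinsed in sterile PBS, snap-frozen in liquid nitrogen and stored at −80 °C. Tissue was cut semifrozen and ground under liquid nitrogen. Total RNA was extracted in RLT lysis buffer with a silica-column kit.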

EWS-FLI1 = EWS-FLI1 (Homo sapiens, UniProt Q01543+Q01844); conditions: 10 μM, 6 h incubation, TC32 cells; DMSO control 48.9 °C
[4] = test system: EWS-FLI1 and NR0B1 protein; conditions: TC32 cells, 24 h, 10, 30 and 300 nM
[5] = test system: EWS-FLI1 transcriptional activity (NR0B1 promoter); experiment: Luciferase reporter assay, NR0B1 promoter, in TC32 cells; assay type: cell-based; conditions: read-out: EC50, NR0B1-mediated luciferase expression; 12 h incubation
TC32 Ewing sarcoma cells [6] = conditions: 72 h; cited from earlier work
PC3 prostate cells = conditions: read-out: PC3 GI50, 72 h; cited from earlier work
[7] = test system: EWS-FLI1 transcriptional activity (NR0B1 promoter); conditions: read-out: EC50 in a similar reporter cell line; cited from earlier work
CMV promoter = conditions: cited from earlier work

Compound: CO[C@@H]([C@@H]1Cc2cc3cc(O[C@H]4CC(O[C@H]5CC(O)[C@H](O)C(C)O5)[C@H](O)C(C)O4)c(C)c(O)c3c(O)c2C(=O)[C@H]1O[C@H]1CC(O[C@H]2CC(O[C@H]3CC(O)[C@H](O)C(C)O3)[C@@H](O)C(C)O2)[C@H](O)C(C)O1)[C@@H](O)C(C)=O (some centres unmarked) [EC-8042]
- clearance (CL/F) ([1]; IP, 24 mg/kg, CL/F): 7197^b mL/h/kg
- dose-normalized systemic exposure (AUC/D) ([1]; IP, 24 mg/kg): 202 kg·ng·h/mL/mg
- volume of distribution (Vd) ([1]; IP, 24 mg/kg): 11.259 L/kg

Compound: CO[C@@H]([C@@H]1Cc2cc3cc(O[C@H]4C[C@@H](O[C@H]5C[C@@H](O)[C@H](O)[C@@H](C)O5)[C@H](O)[C@@H](C)O4)c(C)c(O)c3c(O)c2C(=O)[C@H]1O[C@H]1C[C@@H](O[C@H]2C[C@@H](O[C@H]3C[C@](C)(O)[C@H](O)[C@@H](C)O3)[C@@H](O)[C@@H](C)O2)[C@H](O)[C@@H](C)O1)[C@@H](O)C(C)=O [MTM SK]
- clearance (CL) ([1]; IV, 18 mg/kg): 43.17 mL/min/kg
- dose-normalized systemic exposure (AUC/D) ([1]; IV, 18 mg/kg): 386 kg·ng·h/mL/mg
- volume of distribution (Vd) ([1]; IV, 18 mg/kg): 0.857 L/kg

Compound: (E)-3-(2′-{2-[(Methyl l-Phenylalanyl-l-tryptophanate)amino]-2-oxoethoxy}imino) MTM [MTMox32E]
- TC32 GI50 (TC32 Ewing sarcoma cells [2]): 79 nM
- EWS-FLI1 mRNA levels (EWS-FLI1 mRNA): decreased EWS-FL1 mRNA levels in a concentration-dependent manner
- Sp1, VEGFA and BCL-2 mRNA [3]: minimally affected Sp1, VEGFA, and BCL-2
- effect on survival (and tumor volume) (TC32 tumors): significant in comparison to control (p = 0.0001) and MTM (p = 0.0385)
- median survival (TC32 tumors): 38 days
- effect on survival (TC32 tumors; qMWFx2, 14 mg/kg): statistically significant improvement in survival over vehicle control group
- EWS-FLI1 and Sp1 mRNA levels in tumor (EWS-FLI1 and Sp1 mRNA): reduced mRNA levels of both EWS-FLI1 (p = 0.002) and Sp1 (p = 0.04)
- Tagg of EWS-FLI1 (EWS-FLI1): 51.7 °C
- EWS-FLI1 protein levels [4]: did not affect the protein levels of EWS-FLI1
- NR0B1 protein expression [4]: greatly diminished the expression of NR0B1

Compound: mithramycin A [MTM]
- EC50 [5]: 68 nM
- EWS-FLI1 mRNA levels (EWS-FLI1 mRNA): decreased EWS-FL1 mRNA levels in a concentration-dependent manner
- Sp1, VEGFA and BCL-2 mRNA [3]: minimally affected Sp1, VEGFA, and BCL-2
- effect on survival (and tumor volume) (TC32 tumors): not statistically different than the control group
- median survival (TC32 tumors): 31 days
- EWS-FLI1 and Sp1 mRNA levels in tumor (EWS-FLI1 and Sp1 mRNA): reduced Sp1 mRNA levels (p = 0.003), but not EWS-FLI1
- TC32 GI50 (TC32 Ewing sarcoma cells [6]): 32 nM
- GI50 (PC3 prostate cells): 83 nM
- EC50 [7]: 5 to 100 nM
- effect on cells expressing luciferase under the control of a CMV promoter (CMV promoter): had no effect
